# Source: PubChem BioAssay
# p97 ATPase inh: inhibitors of human p97 ATPase, primary screen, biochemical. Transitional endoplasmic reticulum ATPase (Homo sapiens), P55072. recombinant p97 ATPase, Kinase-Glo ATP luminescence, 3 h. inhibition, % at 8 µM. actives 0.42% (n = 220,000). AID 1481, 2009; in the data active = inhibition above about 15%;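 note: 0% = DMSO vehicle and 100% = wells lacking enzyme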
# Runt-SMMHC FRET: inhibitors of RUNX1 Runt–CBFb-SMMHC binding, primary screen, biochemical, FRET, Cerulean-Runt, Venus-CBFb-SMMHC, uHTS; Runt-related transcription factor 1 (Homo sapiens) + Core-binding factor subunit beta …; Cerulean-Runt/Venus-CBFb-SMMHC FRET ratio 530/480, 1 h; inhibition, % at 20 µM; actives 0.74% (n = 220,000); AID 1434, 2008;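 active = mean inhibition across duplicate retests at 20 µM reaching about 50%, limit read from the data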;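 note: 0% = DMSO wells and 100% = wells with excess untagged CBFb-SMMHC; inhibitors lower the FRET ratio by blocking Runt binding to CBFb-SMMHC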
# Runt-CBFb FRET: inhibitors of RUNX1 Runt–CBFb binding, primary screen, biochemical, FRET, Cerulean-Runt, Venus-CBFb, uHTS; Runt-related transcription factor 1 (Homo sapiens) + Core-binding factor subunit beta …; Cerulean-Runt/Venus-CBFb FRET ratio 530/480, 1 h; inhibition, % at 20 µM; actives 0.46% (n = 220,000);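 active = inhibition over about 50% at 20 µM in the single-dose screen, limit read from the data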;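 note: 0% = DMSO wells and 100% = excess unlabeled CBFb competitor control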
#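 Measured by: fluorescence energy transfer, 422 nm excitation, 530/480 nm emission; Assay system: Cerulean-Runt domain; Medium: Tris pH 7.5 buffer with BSA; Measure: loss of energy transfer signal; Controls: 5 µM unlabeled CBFb as full-inhibition high control; Incubation: protein complex preformed 1 h, compound exposure 1 h, room temperature, dark.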
# Hck-Nef inh: inhibitors of Nef-activated human Hck kinase, primary screen, biochemical, Z-Lyte FRET, 384-well, Hck-YEEI; actives 0.68% (n = 220,000); Tyrosine-protein kinase HCK (Homo sapiens), P08631; AID 463187, 2010; inhibition, % at 20 µM; Recombinant Hck-YEEI plus Nef, Z-Lyte FRET kinase assay;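 active = Hck-Nef kinase inhibition above about 50%, limit read from the data; inactive = inhibition below that limit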;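 note: 0% = DMSO with Hck plus Nef and 100% = Hck alone without Nef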
# Target sequence (P08631 whole entry, looked up): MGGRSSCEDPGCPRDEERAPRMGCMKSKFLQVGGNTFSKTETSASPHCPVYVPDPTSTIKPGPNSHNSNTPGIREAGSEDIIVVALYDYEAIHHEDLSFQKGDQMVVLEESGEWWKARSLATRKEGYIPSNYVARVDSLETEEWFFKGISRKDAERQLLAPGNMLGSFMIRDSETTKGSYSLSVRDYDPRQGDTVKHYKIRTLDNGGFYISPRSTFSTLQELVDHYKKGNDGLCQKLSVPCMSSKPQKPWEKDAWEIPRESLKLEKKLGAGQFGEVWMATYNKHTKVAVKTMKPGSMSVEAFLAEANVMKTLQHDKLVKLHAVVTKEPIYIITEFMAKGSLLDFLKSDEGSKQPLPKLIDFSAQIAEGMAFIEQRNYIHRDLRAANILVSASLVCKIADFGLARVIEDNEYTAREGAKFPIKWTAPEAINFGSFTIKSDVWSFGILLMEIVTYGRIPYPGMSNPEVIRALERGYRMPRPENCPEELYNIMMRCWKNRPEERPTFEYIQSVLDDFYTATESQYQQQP
# Tb hexokinase: Trypanosoma brucei hexokinase 1 inhibitors, primary screen, biochemical, G6PDH-coupled NADH absorbance, MLSCN library; inhibition, % at 10 µM; actives 0.11% (n = 220,000); AID 1430, 2008; recombinant TbHK1, G6PDH-coupled NADH A340;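 active = inhibition of 50% or more in the single-dose primary screen; inactive = inhibition below 50%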
# RanGTP-Imp inh: inhibitors of RanGTP-importin-beta interaction, primary screen, biochemical, FRET, CFP-Ran, YFP-importin-beta, homogeneous; Ran GTPase (GTP-bound) - importin-beta complex; inhibition, % (test concentration not listed); cell-free CFP-Ran/YFP-importin-beta FRET ratio; actives 1.1% (n = 300,000);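 active = more than half of the replicate wells show a fall in the fluorescence ratio signal beyond about 16%, limit read from the data, passing the limit was not always enough; inconclusive = exactly half of the replicate wells pass the set limit; inactive = fewer than half of replicates pass the limit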;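 note: 0% = DMSO wells and 100% = Ran loaded with GDP instead of GTP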
# The depositor's hits bear a star; ? = inconclusive; . = not tested or not shown. The list is not random: actives were taken first. Their share in the collection is about 2.1%.
SMILES,p97 ATPase inh,Runt-SMMHC FRET,Runt-CBFb FRET,Hck-Nef inh,Tb hexokinase,RanGTP-Imp inh
CCCNC(=O)c1c(N)n(-c2ccc3c(c2)OCO3)c2nc3ccccc3nc12,7,6,5,21,32,3
CCN(CC)c1nc2cc(OC)ccc2cc1C#N,0,40,11,9,-1,8
Cc1cc(Oc2nc3ccccn3c(=O)c2/C=C(\C#N)C(=O)NC2CCS(=O)(=O)C2)ccc1Cl (stereo unspecified),.,.,.,.,.,59*
CC(C(=O)O)N1C(=O)C2C3CC(C2C1=O)C1C(c2ccccc2)c2sc(=O)[nH]c2SC31 (stereo unspecified),-8,12,18,0,1,74*
CCN1CC=C2C(C#N)=C(N)C(C#N)(C#N)C(c3cc(Cl)ccc3Cl)C2C1 (stereo unspecified),1,65*,73*,10,-27,56*
CC(C)C1Cc2c(C#N)c(N)sc(=S)c2CO1 (stereo unspecified),-1,-46,3,4,19,-10
CCN1CCN(c2nc3ccccc3nc2C(C#N)C(=O)OCc2ccccc2)CC1 (stereo unspecified),-4,47,26,0,-2,20*
Cc1ccc(Cl)cc1NC(=O)Nc1cccs1,9,-5,7,-2,1,-5
O=C(NNc1c2ccccc2nc2ccccc12)c1cccc(O)c1,5,35,22,1,-8,?
CC(C(=O)NC1CCCCC1)N1CCN(C)CC1 (stereo unspecified),6,-3,3,14,-7,6
COc1ccccc1N=Cc1c(C)c(C#N)c2[nH]c3ccccc3n2c1=O,6,-42,-3,53*,-7,2
Cc1ccc2oc(-c3ccc(NC(=O)c4ccc5c(c4)OCO5)cc3)nc2c1,6,-10,67*,26,-14,2
CCC(=O)Nc1nn(CC(C)C)c2nc3ccc(C)cc3cc12,.,.,.,.,.,24*
CSc1nc(NCC(C)C)c2c3c(sc2n1)CN(C)CC3,1,60,5,2,-5,17*
Cc1c(O)ccc2c(CC(=O)N[C@@H](Cc3c[nH]c4ccccc34)C(=O)O)cc(=O)oc12,.,.,.,.,.,21*
CCCCn1nc(NC(=O)c2cccs2)c2cc3ccccc3nc21,-1,63*,26,13,1,74*
Cc1ccc2nc3c(cc(C#N)c(=N)n3Cc3cccnc3)c(=O)n2c1,3,.,.,16,-3,94*
C=CCOc1ccc(C2C3=C(CCCC3=O)N(CC(=O)O)C3=C2C(=O)CCC3)cc1OCC,.,.,.,.,.,2
COc1ccc(C2C(C#N)=C(N)Oc3cc(O)ccc32)cc1C (stereo unspecified),.,.,.,.,.,67*
Cc1ccc(NC(=O)c2cccc(C(=O)OC(C)C)n2)c(Br)c1,1,-1,-7,32,1,0
CCN(CC)c1ccc(/C=C(\C#N)C(=O)NCc2ccco2)cc1,-9,60*,19,7,-5,.
OCCN(CCO)Cc1ccc(Br)cc1,1,4,1,-2,-9,-4
C=C1C(C(=O)Nc2cccc(OC)c2)C1C(=O)Nc1cccc(OC)c1 (stereo unspecified),-5,0,0,-4,-4,11
Cc1cccn2c(=O)c3cc(C(=O)NCC4CCCO4)c(=N)n(Cc4cccnc4)c3nc12 (stereo unspecified),1,57*,18,118*,-23,.
CC1=NN(C(C#N)c2ccccc2C)C(C)(C)C1 (stereo unspecified),1,2,75*,-31,2,2
CC(C)S(=O)(=O)C1=NSC2=NC(=O)/C(=C\c3ccc(-c4ccccc4)o3)C(=N)N21,3,82*,14,3,19,?
C/C(=N\OCc1ccccc1C#N)c1cc2ccccc2o1,-2,-3,-3,27,-5,-1
